Laboratory results reported in PMC10619633 (Chemical Science, 2023).

Assays:
[1] = Spectroscopic properties and 1O2 quantum yield in MeCN; type: physicochemical; details: for Φ Δ (1O2 quantum yield): irradiation at 450 nm, [Ru(bpy)3]Cl2 as reference
[2] = Octanol/PBS partition coefficient; type: physicochemical; details: room temperature, PF6- salts
How it was run: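 Partitioning measured between octanol and PBS; PBS replaced water to limit pH effects on log P. Complexes were tested as PF6− salts, whereas the biological assays used chloride salts.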

[3] = Solubility in water; type: physicochemical
[4] = system: RPE-1 cells; experiment: Dark cytotoxicity, resazurin assay, non-cancerous RPE-1; type: cell-based; details: read-out: Cytotoxicity IC50 Dark, RPE-1, normoxia (20%)
[5] = system: A549 cells; experiment: Cellular fraction; type: cell-based, Human; details: A549, 24 h co-incubation, nuclei/cytoplasm isolated, ICP-MS
How it was run: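 Test complexes were incubated with A549 cells for 24 h. Nuclei and cytoplasm were then isolated, and each fraction was analysed by ICP-MS for Ru or Os content to give the distribution between compartments. Experiments were done in triplicate.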

[6] = system: A549 cells; experiment: Cellular uptake inhibition by acetazolamide pre-incubation, ICP-MS; type: cell-based, Human; details: A549, complex 5 μM 4 h, acetazolamide 50 μM 2 h pre-incubation
[7] = system: A549 cells; experiment: Cellular uptake by ICP-MS; type: cell-based, Human; details: A549, 5 μM, 4 h
How it was run: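 Test Os(II) complexes were added at 5 μM to A549 cells for 4 h under normoxic or hypoxic conditions. Uptake was quantified by ICP-MS from the cellular Ru/Os concentration. Experiments were done in triplicate.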

Row | Compound | Φ em (luminescence quantum yield) [1] [%] | λ em (emission maximum) [1] [nm] | τ (fluorescence lifetime) [1] [ns] | Φ Δ (1O2 quantum yield) [1] [%] | log P (octanol/PBS partition coefficient) [2] | solubility in water [3] | IC50 [4] [µM] | fraction localized within the cytoplasm [5] | impact of acetazolamide pre-incubation on cellular uptake [6] | cellular uptake under hypoxic compared to normoxic conditions [7]
1 | [Ru(Bphen)2(bpy-(NH CH 2CH2NH2)2-L2)]2+(2 P F 6-).(L= N4-Succinoylsulfanilamide) [complex 6] | 2 | 675 | 117 | 77 | greater than 1 | good solubility in water | > 100 | over 80% | notably reduced | 
2 | [Ru(Bphen)2(bpy-(NH CH 2CH2NH2)2-L)]2+(2PF6-).(L= N4-Succinoylsulfanilamide) [complex 5] | 2 | 674 | 122 | 77 |  | good solubility in water | > 100 |  | notably reduced | 
3 | [Ru(Bphen)2(bpy-(NH 2)2)]2+(2PF6-) [complex 3] |  |  |  |  |  |  | > 100 |  | negligible | 
4 | [Os(Bphen)2(bpy-(NH2)2)]2+(2PF6-) [complex 9] |  |  |  |  |  |  | > 30 |  | negligible | notably reduced cellular uptake under hypoxic conditions
5 | [Cl][Ru][Cl].c1ccc(-c2ccccn2)nc1.c1ccc(-c2ccccn2)nc1.c1ccc(-c2ccccn2)nc1 [Ru(bpy)3, [Ru(bpy)3]Cl2, reference compound] | 8 | 608 | 159 | 77 |  |  |  |  |  | 
6 | [Os(Bphen)2(bpy-(NHCH2CH2NH2)2-L)]2+(2PF6-).(L= N4-Succinoylsulfanilamide) [complex 11] | 0 |  |  |  | greater than 1 | good solubility in water | > 100 |  | notably reduced | 
7 | [Os(Bphen)2(bpy-(NHCH2CH2NH2)2-L2)]2+(2PF6-).(L= N4-Succinoylsulfanilamide) [complex 12] | 0 |  |  |  | greater than 1 | good solubility in water | > 100 | over 80% | notably reduced | 1.3 times
